Source: ChEMBL document CHEMBL5724801, “EUbOPEN Chemogenomics Library - Multiplex” (2024)
Where “and” joins values, the source holds several entries; their conditions need not be identical. Equal entries are not always repeated.

Legend:
Type in all cases: toxicity, cell-based
Fibroblast = experiment: Multiplex assay against human fibroblast
Procedure, shortened: (§1)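 At seeding, live cells were stained with Hoechst33342, BioTracker Green Microtubule Cytoskeleton Dye, MitoTracker Red and Annexin V Alexa Fluor 680. After compound addition they were imaged on a CQ1 microscope at 37°C and 5% CO2, and CellPathfinder machine-learning gating sorted them into Hoechst high-intensity objects or normal cells, with normal cells further split into healthy, pyknosed or fragmented nuclei and pyknosed cells into mitotic or apoptotic. Tubulin, mitochondrial-mass and membrane-permeability phenotypes are given as per cents of cells with healthy nuclei.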

HEK-293T = experiment: Multiplex assay against HEK293T; conditions: human; procedure, shortened: as §1
U2OS = experiment: Multiplex assay against U2OS; conditions: human; procedure, shortened: as §1
[1] = 12 h, 1 µM, compound concentration 1 uM
[2] = 12 h, 10 µM, compound concentration 10 uM
[3] = 24 h, 1 µM, compound concentration 1 uM
[4] = 24 h, 10 µM, compound concentration 10 uM
[5] = 48 h, 1 µM, compound concentration 1 uM
[6] = 48 h, 10 µM, compound concentration 10 uM

## CC/C(=C(\c1ccc(O)cc1)c1ccc(OCCN(C)C)cc1)c1ccccc1 [AFIMOXIFENE]
Fibroblast; [1]
  Population Apoptotic (%): 6.78% and 3.57%
  Population Fragmented Nuclei (%): 14.83% and 6.12%
  Population Healthy Nuclei (%): 56.94% and 79.59%
  Population Hoechst High Intensity Objects (%): 0%
  Population Membrane Permeable-Phenotype (%): 2.52% and 2.56%
  Population Mitochondria Different-Phenotype (%): 7.56% and 8.97%
  Population Mitotic Cells (%): 93.22% and 96.43%
  Population Normal (%): 100%
  Population Pyknosed Nuclei (%): 28.23% and 14.29%
  Population Tubulin-Different-Phenotype (%): 14.29% and 22.44%
  Total Cell Count: 209 and 196
Fibroblast; [2]
  Population Fragmented Nuclei (%): 14.55% and 7.74%
  Population Healthy Nuclei (%): 54.55% and 72.76%
  Population Hoechst High Intensity Objects (%): 0%
  Population Membrane Permeable-Phenotype (%): 3.33% and 2.55%
  Population Mitochondria Different-Phenotype (%): 25.56% and 23.83%
  Population Mitotic Cells (%): 94.12% and 80.95%
  Population Normal (%): 100%
  Population Pyknosed Nuclei (%): 30.91% and 19.5%
  Population Tubulin-Different-Phenotype (%): 54.44% and 66.38%
  Total Cell Count: 165 and 323
Fibroblast; [3]
  Population Apoptotic (%): 8.77% and 18.75%
  Population Fragmented Nuclei (%): 10.78% and 8.21%
  Population Healthy Nuclei (%): 64.66% and 83.59%
  Population Hoechst High Intensity Objects (%): 0%
  Population Membrane Permeable-Phenotype (%): 4% and 2.45%
  Population Mitochondria Different-Phenotype (%): 6.67% and 9.82%
  Population Mitotic Cells (%): 91.23% and 81.25%
  Population Normal (%): 100%
  Population Pyknosed Nuclei (%): 24.57% and 8.21%
  Population Tubulin-Different-Phenotype (%): 18% and 23.31%
  Total Cell Count: 232 and 195
Fibroblast; [4]
  Population Apoptotic (%): 17.65% and 48.31%
  Population Fragmented Nuclei (%): 12.57%
  Population Healthy Nuclei (%): 50.27% and 67.6%
  Population Hoechst High Intensity Objects (%): 0%
  Population Membrane Permeable-Phenotype (%): 3.26% and 2.76%
  Population Mitochondria Different-Phenotype (%): 29.35% and 27.19%
  Population Mitotic Cells (%): 82.35% and 51.69%
  Population Normal (%): 100%
  Population Pyknosed Nuclei (%): 37.16% and 27.73%
  Population Tubulin-Different-Phenotype (%): 70.65% and 79.72%
  Total Cell Count: 183 and 321
Fibroblast; [5]
  Population Fragmented Nuclei (%): 9.52% and 11.27%
  Population Healthy Nuclei (%): 83.67% and 81.69%
  Population Hoechst High Intensity Objects (%): 0%
  Population Membrane Permeable-Phenotype (%): 1.22% and 2.3%
  Population Mitochondria Different-Phenotype (%): 9.35% and 5.17%
  Population Mitotic Cells (%): 95% and 73.33%
  Population Normal (%): 100%
  Population Pyknosed Nuclei (%): 6.8% and 7.04%
  Population Tubulin-Different-Phenotype (%): 8.94% and 25.86%
  Total Cell Count: 294 and 213
Fibroblast; [6]
  Population Apoptotic (%): 28.57% and 43.14%
  Population Healthy Nuclei (%): 71.37% and 80.49%
  Population Hoechst High Intensity Objects (%): 0%
  Population Membrane Permeable-Phenotype (%): 4.71%
  Population Mitochondria Different-Phenotype (%): 13.37% and 7.41%
  Population Mitotic Cells (%): 71.43% and 56.86%
  Population Normal (%): 100%
  Population Pyknosed Nuclei (%): 8.71% and 13.82%
  Population Tubulin-Different-Phenotype (%): 49.42% and 76.77%
  Total Cell Count: 241 and 369
HEK-293T; [1]
  Population Apoptotic (%): 6.54% and 11.93%
  Population Fragmented Nuclei (%): 0.55% and 3.45%
  Population Healthy Nuclei (%): 57.18% and 21.38%
  Population Hoechst High Intensity Objects (%): 0.28% and 0%
  Population Membrane Permeable-Phenotype (%): 0.48% and 0%
  Population Mitochondria Different-Phenotype (%): 43.96% and 29.03%
  Population Mitotic Cells (%): 93.46% and 88.07%
  Population Normal (%): 99.72% and 100%
  Population Pyknosed Nuclei (%): 42.27% and 75.17%
  Total Cell Count: 363 and 145
HEK-293T; [2]
  Population Apoptotic (%): 25.32% and 29.82%
  Population Fragmented Nuclei (%): 2.69% and 7.52%
  Population Hoechst High Intensity Objects (%): 0%
  Population Mitochondria Different-Phenotype (%): 25.19% and 44.44%
  Population Mitotic Cells (%): 74.68% and 70.18%
  Population Normal (%): 100%
  Population Pyknosed Nuclei (%): 53.2% and 85.71%
  Population Tubulin-Different-Phenotype (%): 8.4% and 22.22%
  Total Cell Count: 297 and 133
HEK-293T; [3]
  Population Apoptotic (%): 8.84% and 19.33%
  Population Fragmented Nuclei (%): 1.87% and 0.54%
  Population Healthy Nuclei (%): 75.2% and 35.48%
  Population Hoechst High Intensity Objects (%): 0%
  Population Membrane Permeable-Phenotype (%): 1.45% and 3.03%
  Population Mitochondria Different-Phenotype (%): 15.56% and 16.67%
  Population Mitotic Cells (%): 91.16% and 80.67%
  Population Normal (%): 100%
  Population Pyknosed Nuclei (%): 22.93% and 63.98%
  Population Tubulin-Different-Phenotype (%): 15.56% and 13.64%
HEK-293T; [4]
  Population Apoptotic (%): 49.01% and 63.64%
  Population Fragmented Nuclei (%): 2.59% and 6.2%
  Population Hoechst High Intensity Objects (%): 0%
  Population Membrane Permeable-Phenotype (%): 0.44% and 4.55%
  Population Mitochondria Different-Phenotype (%): 40.44% and 36.36%
  Population Mitotic Cells (%): 50.99% and 36.36%
  Population Normal (%): 100%
  Population Pyknosed Nuclei (%): 39.12% and 76.74%
  Population Tubulin-Different-Phenotype (%): 28.44% and 27.27%
  Total Cell Count: 386 and 129
HEK-293T; [5]
  Population Apoptotic (%): 7.69% and 13.19%
  Population Fragmented Nuclei (%): 1.84% and 1.61%
  Population Healthy Nuclei (%): 85.71% and 61.85%
  Population Hoechst High Intensity Objects (%): 0% and 0.8%
  Population Membrane Permeable-Phenotype (%): 6.52% and 3.25%
  Population Mitochondria Different-Phenotype (%): 18.34% and 27.92%
  Population Mitotic Cells (%): 92.31% and 86.81%
  Population Normal (%): 100% and 99.2%
  Population Pyknosed Nuclei (%): 12.45% and 36.55%
HEK-293T; [6]
  Population Apoptotic (%): 39.87% and 62.5%
  Population Fragmented Nuclei (%): 2.24% and 6.98%
  Population Healthy Nuclei (%): 66.53% and 24.81%
  Population Hoechst High Intensity Objects (%): 0.2% and 0%
  Population Membrane Permeable-Phenotype (%): 3.37% and 9.38%
  Population Mitochondria Different-Phenotype (%): 77.3% and 65.62%
  Population Mitotic Cells (%): 60.13% and 37.5%
  Population Normal (%): 99.8% and 100%
  Population Pyknosed Nuclei (%): 31.22% and 68.22%
U2OS; [1]
  Population Fragmented Nuclei (%): 0.84% and 5.44%
  Population Healthy Nuclei (%): 90.45% and 83.67%
  Population Hoechst High Intensity Objects (%): 0%
  Population Membrane Permeable-Phenotype (%): 4.07%
  Population Mitochondria Different-Phenotype (%): 0.62% and 4.88%
  Population Mitotic Cells (%): 51.61% and 87.5%
  Population Normal (%): 100%
  Population Pyknosed Nuclei (%): 8.71% and 10.88%
  Population Tubulin-Different-Phenotype (%): 2.48% and 1.63%
  Total Cell Count: 356 and 147
U2OS; [2]
  Population Apoptotic (%): 35.09% and 27.27%
  Population Fragmented Nuclei (%): 2.04% and 0.59%
  Population Healthy Nuclei (%): 78.57% and 73.37%
  Population Hoechst High Intensity Objects (%): 0%
  Population Membrane Permeable-Phenotype (%): 0.43% and 5.65%
  Population Mitotic Cells (%): 64.91% and 72.73%
  Population Normal (%): 100%
  Population Pyknosed Nuclei (%): 19.39% and 26.04%
  Population Tubulin-Different-Phenotype (%): 5.63% and 4.84%
  Total Cell Count: 294 and 169
U2OS; [3]
  Population Apoptotic (%): 53.06% and 20%
  Population Fragmented Nuclei (%): 1.85% and 5.11%
  Population Healthy Nuclei (%): 88.09% and 83.52%
  Population Hoechst High Intensity Objects (%): 0%
  Population Membrane Permeable-Phenotype (%): 0.93% and 2.04%
  Population Mitochondria Different-Phenotype (%): 0.7% and 6.12%
  Population Mitotic Cells (%): 46.94% and 80%
  Population Normal (%): 100%
  Population Pyknosed Nuclei (%): 10.06% and 11.36%
  Population Tubulin-Different-Phenotype (%): 2.04%
  Total Cell Count: 487 and 176
U2OS; [4]
  Population Apoptotic (%): 33.75% and 23.46%
  Population Fragmented Nuclei (%): 2.3%
  Population Healthy Nuclei (%): 77.24% and 56.72%
  Population Hoechst High Intensity Objects (%): 0%
  Population Membrane Permeable-Phenotype (%): 0.99% and 3.51%
  Population Mitotic Cells (%): 66.25% and 76.54%
  Population Normal (%): 100%
  Population Pyknosed Nuclei (%): 20.46% and 40.3%
  Population Tubulin-Different-Phenotype (%): 7.95% and 3.51%
  Total Cell Count: 391 and 201
U2OS; [5]
  Population Apoptotic (%): 41.05% and 54.05%
  Population Fragmented Nuclei (%): 1.6% and 5.32%
  Population Healthy Nuclei (%): 87.51% and 81.56%
  Population Hoechst High Intensity Objects (%): 0%
  Population Membrane Permeable-Phenotype (%): 1.18% and 2.61%
  Population Mitochondria Different-Phenotype (%): 0.26% and 4.78%
  Population Mitotic Cells (%): 58.95% and 45.95%
  Population Normal (%): 100%
  Population Pyknosed Nuclei (%): 10.88% and 13.12%
  Population Tubulin-Different-Phenotype (%): 0.79% and 1.74%
U2OS; [6]
  Population Apoptotic (%): 43.75% and 40.78%
  Population Fragmented Nuclei (%): 4.78% and 5.95%
  Population Healthy Nuclei (%): 74.84% and 55.76%
  Population Hoechst High Intensity Objects (%): 0%
  Population Membrane Permeable-Phenotype (%): 2%
  Population Mitotic Cells (%): 56.25% and 59.22%
  Population Normal (%): 100%
  Population Pyknosed Nuclei (%): 20.38% and 38.29%
  Population Tubulin-Different-Phenotype (%): 7.66% and 8.67%
  Total Cell Count: 628 and 269
